# Screening data from PubChem.
# The entries come from a sample that favours hits as a whole.
# A1 apoptosis 2 = A1 inhibitors via caspase activation, primary screen, cell-based, luminescence, HTS, two replicates; 24,000 tested, under 10 active; caspase activation, % (no concentration beside the values); MEF A1-2A-BIM cells, caspase-Glo luminescence, 3 h; percent of clofoctol response, DMSO zero; AID 2465, 2010; in the data active = caspase activation above about 5.9%; inconclusive = no clear call, values can overlap the other calls; inactive = below about 2.2%
#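 Material: mouse embryonic fibroblasts co-expressing A1 and BIM (A1-2A-BIM), primed for A1 dependence / Quantity: 2500 cells/well / Buffer or medium: RPMI-1640 growth medium with 10% FBS / Doses: 50 nL compound per well, pinned / Schedule: 3 h compound exposure at 37 °C / Signal: Caspase-Glo luminescence (DEVD substrate) / Measure: Caspase-3/7 activation, seen as rise in luminescence signal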
# INS-1E rescue = protection of INS-1E cells from cytokine death, primary screen, ATP luminescence, single point; INS-1E cytokine-induced death, 48 h; normalised: neutral wells 0, positive control 100; protection from cytokine-induced ATP loss, % at 10 µM; actives 0.1% (n = 20,000); AID 488910, 2010;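 active = mean replicate protection from cytokine-induced ATP loss at least 50% and at least 75% of replicates each reaching 50%; inconclusive = meets only one of the two criteria, mean or replicate share; inactive = fails both the mean and replicate share criteria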
#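 Test system: INS-1E rat cells | Quantity: 8000 cells per well | Medium: Phenol-red-free RPMI with 5% fetal bovine serum | Reagent: Cytokine cocktail of IFN-γ, TNF-α and IL-1β | Doses: One compound concentration, pin transfer | Timing: 48 h co-treatment, 10 min post-lysis read | Technique: Luminescent ATP assay (CellTiter-Glo)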
# T cruzi intra = inhibitors of intracellular Trypanosoma cruzi, primary screen, cell-based, plate reader, single point, set 2 | AID 651903, 2012 | activity score (inhibition), % at 5.01 µM | intracellular Trypanosoma cruzi in host cells | actives 4.9% (n = 22,000); in the data active = activity score above about 55%; inconclusive = no clear call, values can overlap the other calls;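 also: parasites and compound incubated about four days before reading; 0% = median of neutral control wells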
# The depositor's hits bear a star; ? = inconclusive; . = not tested or not shown.
SMILES,A1 apoptosis 2,INS-1E rescue,T cruzi intra
C[C@@H]1CN([C@H](C)CO)C(=O)c2cc(NC(=O)CCN3CCOCC3)ccc2O[C@@H]1CN(C)Cc1ccc(Cl)c(Cl)c1,.,1.8,-15.0
C[C@@H]1CN([C@H](C)CO)C(=O)Cc2cc(NC(=O)Cc3ccccc3)ccc2O[C@@H]1CN(C)Cc1ccc(-c2ccccc2)cc1,0.9,-61.7,71.8*
C[C@@H]1CN([C@H](C)CO)C(=O)c2cccc(NC(=O)c3nc4ccccc4s3)c2O[C@H]1CN(C)Cc1ccc(C(=O)Nc2ccccc2N)cc1,.,18.0,79.2*
Cc1noc(C)c1S(=O)(=O)Nc1ccc2c(c1)CC(=O)N([C@H](C)CO)C[C@@H](C)[C@H](CN(C)Cc1ccc(Oc3ccccc3)cc1)O2,.,-7.2,69.4*
C[C@@H]1CCCCO[C@@H](CN(C)Cc2ccc(C(=O)O)cc2)[C@H](C)CN([C@H](C)CO)C(=O)c2cc(NS(=O)(=O)c3ccc(Cl)cc3)ccc2O1,-0.8,.,.
C[C@@H]1CN([C@H](C)CO)C(=O)c2cccc(NC(=O)c3ccncc3)c2O[C@H]1CN(C)Cc1ccc(Oc2ccccc2)cc1,0.0,-25.6,84.6*
C[C@@H]1CN([C@H](C)CO)C(=O)c2cc(NC(=O)Nc3ccc(C(F)(F)F)cc3)ccc2O[C@H]1CN(C)S(C)(=O)=O,0.3,-1.4,-13.7
C[C@@H]1CN([C@H](C)CO)C(=O)c2cc(NC(=O)Nc3ccccc3)ccc2O[C@H]1CN(C)Cc1ccc(Oc2ccccc2)cc1,0.6,.,.
C[C@H]1CN([C@@H](C)CO)C(=O)Cc2cc(NC(=O)Nc3ccc(C(F)(F)F)cc3)ccc2O[C@H]1CN(C)CC1CC1,-1.5,3.9,9.7
Cc1ccc(S(=O)(=O)Nc2cccc3c2O[C@H](CN(C)S(=O)(=O)c2cccs2)[C@H](C)CN([C@@H](C)CO)C3=O)cc1,.,1.5,21.6
Cc1cccc(CN(C)C[C@@H]2Oc3ncc(-c4cccc(C(F)(F)F)c4)cc3C(=O)N([C@H](C)CO)C[C@@H]2C)c1,.,.,63.4*
C[C@H](CO)N1C[C@H](C)[C@@H](CN(C)Cc2ccc(C(F)(F)F)cc2)Oc2ccc(NS(=O)(=O)c3ccc(Cl)cc3)cc2CC1=O,-0.4,.,.
CO[C@H]1O[C@H](CO)[C@@H](OC(=O)Nc2ccccc2)[C@H](OC(=O)Nc2ccccc2-c2ccccc2)[C@@H]1OC(=O)Nc1ccccc1-c1ccccc1,-0.8,.,.
C[C@@H]1CN([C@H](C)CO)C(=O)Cc2cc(NC(=O)c3ccncc3)ccc2O[C@H]1CN(C)Cc1ccc(C(=O)Nc2ccccc2N)cc1,-0.3,-21.9,19.6
C[C@H]1CN([C@@H](C)CO)C(=O)c2cccc(NC(=O)Nc3ccc(F)cc3)c2O[C@@H]1CN(C)C(=O)Nc1ccc(F)cc1,.,4.7,-17.7
C[C@@H]1CN([C@H](C)CO)C(=O)Cc2cc(NC(=O)Nc3ccc4c(c3)OCO4)ccc2O[C@@H]1CN(C)Cc1ccc(C(F)(F)F)cc1,.,-24.9,75.6*
C[C@H]1CN([C@@H](C)CO)C(=O)c2cc(NC(=O)CCCN(C)C)ccc2O[C@H]1CN(C)C(=O)Nc1ccccc1,1.4,.,.
C[C@H]1CN([C@@H](C)CO)C(=O)c2cc(N(C)C)ccc2O[C@@H]1CN(C)S(C)(=O)=O,.,-1.0,-10.3
C[C@@H]1CCCCO[C@H](CN(C)Cc2ccc3c(c2)OCO3)[C@@H](C)CN([C@@H](C)CO)C(=O)c2cc(NS(=O)(=O)c3ccccc3)ccc2O1,0.5,.,.
C[C@@H]1CCCCO[C@H](CN(C)Cc2ccc(Cl)c(Cl)c2)[C@@H](C)CN([C@H](C)CO)C(=O)c2cc(NS(=O)(=O)c3ccc(F)cc3)ccc2O1,.,-28.7,65.5*
Cc1noc(C)c1S(=O)(=O)Nc1ccc2c(c1)C(=O)N([C@@H](C)CO)C[C@H](C)[C@H](CN(C)Cc1ccc(Cl)c(Cl)c1)O2,0.5,-11.6,62.4*
N#Cc1ccc(/C=N/NC(=O)c2cccc(C(=O)NO)c2)cc1,-0.7,3.3,-5.6
Cc1ccc(S(=O)(=O)Nc2ccc3c(c2)CC(=O)N([C@@H](C)CO)C[C@@H](C)[C@@H](CN(C)Cc2ccc(Cl)c(Cl)c2)O3)cc1,0.5,-30.2,58.7*
CCOc1cccc(/C=N/NC(=O)CCCCCCC(=O)OC)c1OCC,-0.2,6.0,0.7
C[C@@H]1CN([C@@H](C)CO)C(=O)Cc2cc(NC(=O)CCC(F)(F)F)ccc2O[C@H]1CN(C)Cc1ccc(-c2ccccc2)cc1,1.5,.,.
SMILES,A1 apoptosis 2,INS-1E rescue,T cruzi intra
C[C@H]1CN([C@@H](C)CO)C(=O)c2cccc(NC(=O)Nc3ccc4c(c3)OCO4)c2O[C@H]1CN(C)Cc1ccc2c(c1)OCO2,.,-12.4,-17.4
C[C@H](CO)N1C[C@H](C)[C@@H](CN(C)Cc2ccc3c(c2)OCO3)Oc2c(NC(=O)Nc3ccc(C(F)(F)F)cc3)cccc2C1=O,.,-36.3,83.5*
Cc1cccc(CN(C)C[C@@H]2Oc3ncc(-c4cccc(F)c4)cc3C(=O)N([C@H](C)CO)C[C@@H]2C)c1,1.7,.,40.0
CNC[C@H]1Oc2ccc(NC(=O)CCCN(C)C)cc2C(=O)N([C@@H](C)CO)C[C@H]1C,0.7,-2.3,-4.8
COc1ccc(NC(=O)N(C)C[C@H]2Oc3c(NS(=O)(=O)c4ccccc4)cccc3C(=O)N([C@@H](C)CO)C[C@H]2C)cc1,.,-6.2,-13.9
C[C@H]1CN([C@@H](C)CO)C(=O)c2cccc(NC(=O)Nc3ccc(C(F)(F)F)cc3)c2O[C@@H]1CN(C)Cc1ccc2c(c1)OCO2,.,-12.6,52.5
C[C@H](CO)N1C[C@H](C)[C@H](CN(C)C(=O)NC2CCCCC2)Oc2c(NS(=O)(=O)c3ccc(F)cc3)cccc2C1=O,2.5,-2.1,58.7*
C[C@H](CO)N1C[C@H](C)[C@@H](CN(C)Cc2ccc(Oc3ccccc3)cc2)Oc2c(NC(=O)c3ccncc3)cccc2C1=O,-0.2,-2.4,65.7*
C[C@@H]1CN([C@H](C)CO)C(=O)Cc2cc(N(C)C)ccc2O[C@H]1CN(C)Cc1ccc(Oc2ccccc2)cc1,.,-27.5,56.9*
C[C@H]1CN([C@@H](C)CO)C(=O)c2cc(NC(=O)Cc3cn(C)c4ccccc34)ccc2O[C@@H]1CN(C)Cc1ccncc1,.,0.6,19.0
Cc1ccc(S(=O)(=O)Nc2ccc3c(c2)C(=O)N([C@@H](C)CO)C[C@@H](C)[C@@H](CN(C)Cc2ccc(Cl)c(Cl)c2)O3)cc1,.,-37.4,63.9*
Cc1ccc(S(=O)(=O)N(C)C[C@H]2Oc3ccc(N(C)C)cc3CC(=O)N([C@H](C)CO)C[C@@H]2C)cc1,-1.0,.,.
Cc1ccc(S(=O)(=O)Nc2ccc3c(c2)CC(=O)N([C@H](C)CO)C[C@@H](C)[C@H](CN(C)Cc2ccc4c(c2)OCO4)O3)cc1,1.3,-0.1,61.4*
C[C@@H]1CN([C@@H](C)CO)C(=O)c2cccc(NC(=O)Nc3ccc4c(c3)OCO4)c2O[C@@H]1CN(C)S(=O)(=O)c1ccc(Cl)cc1,0.2,9.6,-25.4
